167 variants from the RNAGym collection of RNA variant scans (doi:10.1002/anie.201605470) can be followed below.

B1: Osa-1-4 twister ribozyme (parent)
chain: CCGCCUAACACUGCCAAUGCCGGUCCCAAGCCCGGAUAAAAGUGGAGGGGGCGG

The variants in the data set derive from B1. Description: self-cleavage, relative activity (ratio to wild type); higher = more cleavage; co-transcriptional. In outline: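 In vitro transcription at 37 °C for 2 h allowed the twister ribozyme to cleave itself as it was made. Its 54-nucleotide Oryza sativa template had been synthesised with 97 % wild-type base and 1 % of each other base at the 48 positions downstream of the cleavage site. A template-switching oligonucleotide was used for reverse transcription, followed by PCR amplification and deep sequencing. Whether reads carried upstream sequence set the cleavage status, and relative activity is the fraction cleaved normalised to wild type.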
For A38U U24A, the self-cleavage came out at 0.14.

As for A38U U24C, the self-cleavage amounted to 0.25.

For A38U U24G, the self-cleavage turned out to be 0.03.

Regarding A39G G23A, the self-cleavage stood at 0.2.

As for A39G G23U, the self-cleavage was determined as 0.07.

For the variant A39G G23C, the self-cleavage stood at 0.07.

With A39C U37G, the self-cleavage was determined as 0.98.

Consider A39C U37A, for which the self-cleavage worked out at 0.92.

Regarding A39C U37C, the self-cleavage was found to be 1.02.

Take A38U C32A: the self-cleavage was 0.08.

On to A38U C32U, for which the self-cleavage is 0.11.

A38U C32G: the self-cleavage worked out at 0.12.

With A38U G45A, the self-cleavage amounted to 0.23.

On to A38U G45C, for which the self-cleavage was determined as 0.06.

A38U G45U: the self-cleavage was determined as 0.09.

On to A39G C27A, for which the self-cleavage amounted to 0.09.

With A39G C27U, the self-cleavage is 0.11.

Consider A39G C27G, for which the self-cleavage came out at 0.07.

As to A39G G30C, the self-cleavage was found to be 0.05.

With A39G G30A, the self-cleavage turned out to be 0.05.

Regarding A39G G30U, the self-cleavage amounted to 0.04.

On to A39C G47A, for which the self-cleavage worked out at 0.08.

For A39C G47C, the self-cleavage is 0.06.

As for A39C G47U, the self-cleavage was 0.1.

With A39C G34U, the self-cleavage turned out to be 0.42.

As for A39C G34C, the self-cleavage was 0.2.

As for A39C G34A, the self-cleavage worked out at 0.63.

A39C G54U: the self-cleavage turned out to be 0.65.

As to A39C G54A, the self-cleavage worked out at 0.62.

With A39C G54C, the self-cleavage was 0.6.

For A39G G13U, the self-cleavage stood at 0.03.

In the case of A39G G13C, the self-cleavage turned out to be 0.03.

Consider A39G G13A, for which the self-cleavage was determined as 0.07.

For the variant A38U G22C, the self-cleavage was 0.08.

Turning to A38U G22A, the self-cleavage was 1.

Consider A38U G22U, for which the self-cleavage was 0.89.

On to A39C C20U, for which the self-cleavage worked out at 0.94.

With A39C C20G, the self-cleavage came out at 0.1.

As to A39C C20A, the self-cleavage was found to be 0.87.

On to A39C A8C, for which the self-cleavage was 0.09.

Regarding A39C A8U, the self-cleavage amounted to 0.1.

Turning to A39C A8G, the self-cleavage is 0.23.

On to A38U U12A, for which the self-cleavage was found to be 0.86.

For the variant A38U U12C, the self-cleavage was found to be 0.4.

In the case of A38U U12G, the self-cleavage worked out at 0.31.

Turning to A39G G51U, the self-cleavage is 0.3.

As to A39G G51C, the self-cleavage was 0.09.

On to A39G G51A, for which the self-cleavage was 0.67.

Regarding A38U G47A, the self-cleavage was found to be 0.18.

As for A38U G47U, the self-cleavage was 0.19.

On to A38U G47C, for which the self-cleavage turned out to be 0.08.

In the case of A38U C33U, the self-cleavage is 0.79.

For the variant A38U C33A, the self-cleavage came out at 0.1.

Regarding A38U C33G, the self-cleavage was 0.05.

Take A38U G51U: the self-cleavage came to 0.32.

On to A38U G51C, for which the self-cleavage was determined as 0.09.

With A38U G51A, the self-cleavage was determined as 0.63.

Regarding A38U G34U, the self-cleavage is 0.77.

With A38U G34A, the self-cleavage is 0.78.

Regarding A38U G34C, the self-cleavage stood at 0.5.

On to A39C U43G, for which the self-cleavage was 0.16.

For A39C U43A, the self-cleavage was 0.33.

A39C U43C: the self-cleavage turned out to be 0.16.

For the variant A38U G35C, the self-cleavage came to 0.13.

In the case of A38U G35U, the self-cleavage turned out to be 0.89.

In the case of A38U G35A, the self-cleavage turned out to be 0.83.

For A39G G49A, the self-cleavage is 0.26.

For A39G G49U, the self-cleavage was 0.1.

A39G G49C: the self-cleavage turned out to be 0.08.

As for A39G C31A, the self-cleavage turned out to be 0.03.

For the variant A39G C31G, the self-cleavage worked out at 0.1.

For the variant A39G C31U, the self-cleavage is 0.56.

As to A39C C31G, the self-cleavage came to 0.08.

With A39C C31U, the self-cleavage is 0.53.

A39C C31A: the self-cleavage came out at 0.04.

Regarding A39C A46C, the self-cleavage amounted to 0.04.

Turning to A39C A46G, the self-cleavage stood at 0.05.

On to A39C A46U, for which the self-cleavage worked out at 0.07.

As for A39C G44C, the self-cleavage stood at 0.93.

Take A39C G44U: the self-cleavage stood at 0.88.

Take A39C G44A: the self-cleavage was found to be 0.71.

As for A38U C20A, the self-cleavage stood at 0.82.

For the variant A38U C20G, the self-cleavage is 0.15.

With A38U C20U, the self-cleavage was 0.98.

For A38U G44U, the self-cleavage was 0.89.

For A38U G44A, the self-cleavage stood at 0.92.

Consider A38U G44C, for which the self-cleavage amounted to 0.96.

For A39C G19C, the self-cleavage was 0.06.

As to A39C G19U, the self-cleavage was 0.11.

For A39C G19A, the self-cleavage was 0.28.

Consider A39G C14G, for which the self-cleavage came out at 0.12.

Consider A39G C14U, for which the self-cleavage was found to be 0.11.

Take A39G C14A: the self-cleavage is 0.08.

In the case of A39G C9U, the self-cleavage came to 0.73.

Turning to A39G C9A, the self-cleavage was 0.39.

As to A39G C9G, the self-cleavage was 0.66.

Turning to A38U C52A, the self-cleavage stood at 1.

Consider A38U C52G, for which the self-cleavage came out at 0.98.

A38U C52U: the self-cleavage came to 1.01.

As to A38U C11U, the self-cleavage was found to be 0.97.

On to A38U C11A, for which the self-cleavage was determined as 0.78.

For A38U C11G, the self-cleavage turned out to be 0.59.

Regarding A39C U18G, the self-cleavage amounted to 0.83.

Consider A39C U18A, for which the self-cleavage came to 0.93.

Consider A39C U18C, for which the self-cleavage was determined as 0.96.

For A39G C25U, the self-cleavage was determined as 0.53.

Consider A39G C25G, for which the self-cleavage was 0.07.

For A39G C25A, the self-cleavage turned out to be 0.07.

Regarding A39G G22A, the self-cleavage stood at 0.95.

For A39G G22U, the self-cleavage was 0.26.

With A39G G22C, the self-cleavage was 0.08.

On to A38U G54A, for which the self-cleavage stood at 0.93.

On to A38U G54C, for which the self-cleavage is 0.89.

As to A38U G54U, the self-cleavage came out at 0.95.

Turning to A38U G23U, the self-cleavage came out at 0.07.

With A38U G23C, the self-cleavage turned out to be 0.07.

Take A38U G23A: the self-cleavage worked out at 0.33.

A39C G23C: the self-cleavage is 0.04.

With A39C G23A, the self-cleavage came to 0.12.

Consider A39C G23U, for which the self-cleavage stood at 0.05.

Turning to A39C G22C, the self-cleavage is 0.05.

A39C G22A: the self-cleavage was 0.78.

On to A39C G22U, for which the self-cleavage came out at 0.41.

On to A39C C25U, for which the self-cleavage turned out to be 0.33.

Turning to A39C C25A, the self-cleavage is 0.06.

As to A39C C25G, the self-cleavage worked out at 0.06.

Consider A39G A46C, for which the self-cleavage stood at 0.05.

A39G A46U: the self-cleavage was 0.09.

For A39G A46G, the self-cleavage worked out at 0.06.

Consider A39C U24C, for which the self-cleavage is 0.06.

Turning to A39C U24G, the self-cleavage was 0.03.

A39C U24A: the self-cleavage was found to be 0.05.

Turning to A38U G49C, the self-cleavage worked out at 0.05.

Regarding A38U G49U, the self-cleavage was 0.09.

As for A38U G49A, the self-cleavage worked out at 0.12.

As to A38U C14A, the self-cleavage was determined as 0.07.

Take A38U C14G: the self-cleavage was determined as 0.11.

On to A38U C14U, for which the self-cleavage was determined as 0.22.

Consider A38U G13U, for which the self-cleavage is 0.03.

On to A38U G13C, for which the self-cleavage stood at 0.03.

With A38U G13A, the self-cleavage amounted to 0.11.

As for A39G C11G, the self-cleavage came out at 0.51.

As for A39G C11A, the self-cleavage worked out at 0.62.

With A39G C11U, the self-cleavage is 0.93.

For the variant A39C G42C, the self-cleavage was determined as 0.09.

As for A39C G42U, the self-cleavage was found to be 0.05.

Regarding A39C G42A, the self-cleavage amounted to 0.1.

As for A39G G53A, the self-cleavage worked out at 0.55.

Regarding A39G G53C, the self-cleavage worked out at 0.08.

For A39G G53U, the self-cleavage was 0.2.

On to A38U C21A, for which the self-cleavage was found to be 0.53.

On to A38U C21U, for which the self-cleavage is 0.99.

Consider A38U C21G, for which the self-cleavage was determined as 0.06.

A39G G35C: the self-cleavage came to 0.22.

In the case of A39G G35U, the self-cleavage was determined as 0.87.

Take A39G G35A: the self-cleavage was determined as 0.78.

Consider A39C G45C, for which the self-cleavage worked out at 0.05.

A39C G45A: the self-cleavage was found to be 0.08.

Regarding A39C G45U, the self-cleavage came to 0.06.

A39G G54C: the self-cleavage stood at 0.76.

For the variant A39G G54A, the self-cleavage was determined as 0.79.

With A39G G54U, the self-cleavage came out at 0.8.

With A38U G19U, the self-cleavage is 0.22.

Consider A38U G19A, for which the self-cleavage stood at 0.57.

With A38U G19C, the self-cleavage came to 0.04.

Turning to A39C A7G, the self-cleavage is 0.12.

In the case of A39C A7U, the self-cleavage amounted to 0.06.
